Published values collected from several papers.
Lines come from different studies, so protocols differ.

OCc1ccc(-c2nn(Cc3cccnc3)c3cccnc23)o1
IC50 (CC-LP-1; cell growth or viability; ATP luminescence): > 46 µM

O=C(CSc1nc2ccccc2s1)N/N=C/c1ccc(OCC(=O)Nc2ccc(Br)cc2)cc1
IC50 (HEL 299; cell growth or viability; MTS; 72 h): > 100 µM

COC(=O)c1cc(C(C)=NNc2nc(-c3ccc4c(c3)OCCCO4)cs2)ccc1O
IC50 (HSF; cell growth or viability; MTT; 96 h): 231 µM

Cc1cc(NS(=O)(=O)c2ccc(NC(=O)/C(C#N)=C/c3ccc(N4CCCC4)cc3)cc2)no1
IC50 (HSF; cell growth or viability; MTT; 48 h): > 200 µM

O=c1[nH]cc(F)c(=O)[nH]1
IC50 (BGC-823; cell growth or viability; MTT; 48 h): 15.2 µM

O=C(CSc1nc2ccccc2s1)N/N=C/c1ccc(OCC(=O)Nc2ccc([N+](=O)[O-])cc2)cc1
IC50 (HEL 299; cell growth or viability; MTS; 72 h): > 100 µM

Nc1ccccc1NC(=O)c1ccc(Cn2cnc3c(Nc4ccc(Cl)cc4)ncnc32)cc1
IC50 (NB-4; cell growth or viability; MTT; 72 h): 0.73 µM

C(=N\Nc1cc(N/N=C/c2ccc3ccccc3n2)ncn1)/c1ccc2ccccc2n1
IC50 (BGC-823; cell growth or viability; MTT; 48 h): 12.3 µM

NCc1ccc(-c2nn(Cc3ccccc3)c3ccccc23)o1
IC50 (CC-LP-1; cell growth or viability; ATP luminescence): > 46 µM

COc1ccc(Nc2ncnc3c2ncn3Cc2ccc(C(=O)Nc3ccccc3N)cc2)cc1
IC50 (NB-4; cell growth or viability; MTT; 72 h): 2.44 µM

OCc1ccc(-c2nn(Cc3cccnc3)c3ccccc23)o1
IC50 (CC-LP-1; cell growth or viability; ATP luminescence): ~46 µM

Cc1cc2c(C(N)=O)cccc2n1-c1nc2c(c(NCc3ccccc3)n1)CCCN2
IC50 (KMS-11; cell growth or viability; 72 h): 1.3 µM

O=C(CSc1nc2ccccc2s1)N/N=C/c1ccc(OCC(=O)Nc2cccc(Cl)c2)cc1
IC50 (HEL 299; cell growth or viability; MTS; 72 h): > 100 µM

O=C(NO)c1ccc(Cn2cnc3c(Nc4ccc(Cl)cc4)ncnc32)cc1
IC50 (HEL; cell growth or viability; MTT; 72 h): 0.77 µM

C(=N\Nc1cc(N/N=C/c2cccc3cccnc23)nc(-c2ccccc2)n1)/c1cccc2cccnc12
IC50 (BGC-823; cell growth or viability; MTT; 48 h): 16.9 µM

O=C(NO)c1ccc(Cn2cnc3c(Nc4ccc(F)c(Cl)c4)ncnc32)cc1
IC50 (HEL; cell growth or viability; MTT; 72 h): 3.54 µM

COc1cccc2c1C(=O)c1c(O)c3c(c(O)c1C2=O)C[C@@](O)(C(=O)CO)C[C@@H]3O[C@H]1C[C@H](N)[C@H](O)[C@H](C)O1
IC50 (H69AR; cell growth or viability; MTT; 75 h): 22.5 µM

O=C(NO)c1ccc(Cn2cnc3c(Nc4cccc([N+](=O)[O-])c4)ncnc32)cc1
IC50 (HEL; cell growth or viability; MTT; 72 h): 2.07 µM

Cc1cc(NS(=O)(=O)c2ccc(NC(=O)/C(C#N)=C/c3ccc(N4CCOCC4)cc3)cc2)no1
IC50 (HSF; cell growth or viability; MTT; 48 h): > 200 µM

CS(=O)(=O)NCCCCN=C=S
IC50 (HDFa; cell growth or viability; MTT; 24 h): 42.9 µM

COc1cnccc1Cn1nc(-c2ccc(CO)o2)c2ccccc21
IC50 (CC-LP-1; cell growth or viability; ATP luminescence): > 46 µM

Cc1nc(Nc2ncc(C(=O)Nc3c(C)cccc3Cl)s2)cc(N2CC[C@H](O)C2)n1
IC50 (P3HR-1; cell growth or viability; ATP luminescence; 72 h): > 10 µM

OCc1ccc(-c2nn(Cc3ccccc3)c3ccccc23)o1
IC50 (CC-LP-1; cell growth or viability; ATP luminescence): > 46 µM

CNC(=O)c1cc(Oc2ccc(NC(=O)Nc3ccc(Cl)c(C(F)(F)F)c3)cc2)ccn1
IC50 (BGC-823; cell growth or viability; MTT; 48 h): 6.08 µM

NCc1ccc(-c2nn(Cc3ccccn3)c3cccnc23)o1
IC50 (CC-LP-1; cell growth or viability; ATP luminescence): > 46 µM

CN(C)CCNC(=O)c1cccn2c(=O)c3cc4ccccc4cc3nc12
IC50 (SNU-449; cell growth or viability; imaging; 72 h): 36.3 µM

CN1CCC(NC2CCc3[nH]c4c(C(N)=O)ccc(-c5ccccc5Cl)c4c3C2)CC1 (centres unmarked)
IC50 (BGC-823; cell growth or viability; 96 h): 0.018 µM

COc1ccc(Nc2ncnc3c2ncn3Cc2ccc(C(=O)NO)cc2)cc1
IC50 (HEL; cell growth or viability; MTT; 72 h): 0.8 µM

CCC(=CCc1c(O)cc2c(c1O)C(=O)C[C@H](c1ccccc1O)O2)CC
IC50 (HeLa; cell growth or viability; MTT; 48 h): 37.4 µM

COc1ccccc1Cn1nc(-c2ccc(CO)o2)c2ccccc21
IC50 (CC-LP-1; cell growth or viability; ATP luminescence): ~46 µM

O=C(NO)c1ccc(Cn2cnc3c(Nc4ccc(Br)cc4F)ncnc32)cc1
IC50 (NB-4; cell growth or viability; MTT; 72 h): 1.41 µM

Cc1cnc(CNC(=O)c2c(=O)c3ccc(N4CCCN(C)CC4)nc3n3c2sc2ccccc23)cn1
IC50 (SNU-449; cell growth or viability; imaging; 72 h): 0.37 µM

O=C(NS(=O)(=O)c1ccc(C(F)(F)F)cc1)c1cc2ccccc2n1Cc1ccc(Br)c2ccccc12
IC50 (mouse BMDM; IL-1β release; inhibitor; ELISA; LPS-stimulated): 7.28 µM

Cc1cc(NS(=O)(=O)c2ccc(NC(=O)/C(C#N)=C/c3ccc(N4CCCCC4)cc3)cc2)no1
IC50 (HSF; cell growth or viability; MTT; 48 h): > 200 µM

Nc1ccccc1NC(=O)c1ccc(Cn2cnc3c(Nc4ccc(Br)cc4F)ncnc32)cc1
IC50 (NB-4; cell growth or viability; MTT; 72 h): 0.39 µM
